The test system of experiment [1] is Candida albicans. As to the kind of experiment: Antifungal activity against Candida albicans GDH 2346. In kind it is functional.
The subject of experiment [2] is Candida albicans. As to the kind of experiment: Antifungal activity against Candida albicans SC5314 biofilm persisters at 100 ug/ml after 24 hrs. In kind it is functional, organism-based. The procedure, abridged:
(§1)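 PVC discs (0.8 cm) seeded with washed YNB/50 mM glucose-grown cells (OD520 0.8), adhered 1 h at 37°C, washed, and grown 48 h at 37°C in medium. Biofilms exposed 24 h at 37°C to amphotericin B (5–100 μg ml−1) in YNB glucose buffered to pH 7 with 0.165 M MOPS; drug-free controls. Cells scraped, vortexed, PBS-washed, viable counts on YNB/200 mM glucose agar. Two experiments in duplicate.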

Another experiment deals with Nakaseomyces glabratus. The experiment can be described thus: Antifungal activity against Candida glabrata AAHB 12 exponential-phase planktonic cell assessed as cell killing at 5 ug/ml after 24 hrs. In kind it is functional, organism-based. The procedure, abridged:
(§2)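 Planktonic cells grown at 37°C with shaking in YNB/50 mM glucose. Exponential phase was 8 h for C. krusei, C. albicans and C. tropicalis, 11 h for C. parapsilosis and 18 h for C. glabrata; stationary phase was 48 h. Washed cells at ~10^7 cells ml−1 got amphotericin B (5–100 μg ml−1) in MOPS-buffered (pH 7) YNB glucose, 24 h at 37°C. Viable counts by plating. Two experiments in duplicate.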

Experiment [3] deals with Candida parapsilosis. The experiment can be described thus: Antifungal activity against Candida parapsilosis AAHB 4479 exponential-phase planktonic cell assessed as cell killing after 24 hrs. In kind it is functional, organism-based. A digest of the protocol:
as §2

Experiment [4] has as its system Candida albicans. As to the kind of experiment: Antifungal activity against Candida albicans SC5314 exponential/stationary phase planktonic cell assessed as cell killing at 100 ug/ml after 24 hrs. The class given is functional, organism-based. A digest of the protocol: as §2
The test system of experiment [5] is Candida albicans. The experiment can be described thus: Antifungal activity against Candida albicans SC5314 biofilm assessed as cell killing at 100 ug/ml after 24 hrs. In kind it is functional, organism-based. A digest of the protocol:
as §1

The test system of experiment [6] is Candida tropicalis. As to the kind of experiment: Antifungal activity against Candida tropicalis AAHB 73 stationary-phase planktonic cell assessed as cell killing after 24 hrs. The class given is functional, organism-based. The procedure, abridged:
as §2

In experiment [7] the test system is Pichia kudriavzevii. The experiment can be described thus: Antifungal activity against Candida krusei Glasgow exponential-phase planktonic cell assessed as cell killing at 5 ug/ml after 24 hrs. The class given is functional, organism-based. The procedure, abridged: as §2
Experiment [8] relates to Candida albicans. The experiment can be described thus: Antifungal activity against Candida albicans GDH 2346 exponential phase planktonic cell assessed as cell killing at 5 ug/ml after 24 hrs. The class given is functional, organism-based. The procedure, abridged: as §2
The subject of experiment [9] is Candida albicans. The experiment can be described thus: Antifungal activity against Candida albicans SC5314 exponential/stationary phase planktonic cell assessed as persisters at 100 ug/ml after 24 hrs. The class given is functional, organism-based. The procedure, abridged: as §2
Experiment [10] deals with Candida albicans. As to the kind of experiment: Antifungal activity against Candida albicans GDH 2346 stationary phase planktonic cell assessed as cell killing at 5 ug/ml after 24 hrs. In kind it is functional, organism-based. A digest of the protocol:
as §2

The subject of experiment [11] is Pichia kudriavzevii. The experiment can be described thus: Antifungal activity against Candida krusei Glasgow Biofilm assessed as resistant isolates after 24 hrs. In kind it is functional. A digest of the protocol:
(§3)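 Biofilms formed on 0.8 cm PVC discs. Standardized YNB/50 mM glucose-grown cells (OD520 0.8) adhered 1 h at 37°C, then grew 48 h at 37°C. Mature biofilms were exposed 24 h at 37°C to amphotericin B 5–100 μg ml−1 in YNB glucose buffered to pH 7 with 0.165 M MOPS; drug-free controls. Cells were scraped and vortexed off, washed in PBS, then viable counts were made by serial dilution and plating on YNB/200 mM glucose agar. Two independent experiments, each in duplicate.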

Experiment [12] relates to Pichia kudriavzevii. As to the kind of experiment: Antifungal activity against Candida krusei Glasgow stationary-phase planktonic cell assessed as cell killing after 24 hrs. In kind it is functional, organism-based. A digest of the protocol: as §2
For experiment [13], the system named is Candida tropicalis. As to the kind of experiment: Antifungal activity against Candida tropicalis AAHB 73 exponential-phase planktonic cell assessed as cell killing at 5 ug/ml after 24 hrs. The class given is functional, organism-based. The procedure, abridged: as §2
Experiment [14] deals with Candida parapsilosis. As to the kind of experiment: Antifungal activity against Candida parapsilosis AAHB 4479 Biofilm assessed as resistant isolates after 24 hrs. The class given is functional. The procedure, abridged: as §3
Experiment [15] has as its system Candida albicans. As to the kind of experiment: Antifungal activity against Candida albicans GDH 2346 Biofilm assessed as resistant isolate at 100 ug/ml after 24 hrs. The class given is functional. The procedure, abridged:
as §3

Experiment [16] deals with Candida parapsilosis. The experiment can be described thus: Antifungal activity against Candida parapsilosis AAHB 4479 stationary-phase planktonic cell assessed as cell killing after 24 hrs. In kind it is functional, organism-based. The procedure, abridged: as §2

≈ marks a conversion by molar mass, not a printed value. Calls of active or inactive are those of the source. The rule behind the calls is not given here.

Broadly, the MIC is the lowest concentration that inhibits growth of the organism. Read a high MIC as a less susceptible organism. Consider `C[C@@H]1[C@H](O)[C@@H](C)/C=C/C=C/C=C/C=C/C=C/C=C/C=C/[C@H](O[C@@H]2O[C@H](C)[C@@H](O)[C@H](N)[C@@H]2O)C[C@@H]2O[C@](O)(C[C@@H](O)C[C@@H](O)[C@H](O)CC[C@@H](O)C[C@@H](O)CC(=O)O[C@H]1C)C[C@H](O)[C@H]2C(=O)O` [AMPHOTERICIN B], for which, in the experiment with Candida albicans [1], 1.3 µg/mL (≈ 1.41 µM) was the least that counted as inhibitory (MIC). Also, the outcome with Candida albicans [2], in the experiment with Nakaseomyces glabratus, with Candida albicans [4], with Candida albicans [5], in the experiment on Pichia kudriavzevii [7] and with Candida albicans [8] was Active. In addition, the outcome in the experiment with Candida albicans [9], with Candida albicans [10] and in the experiment on Candida tropicalis [13] was Active. The result with Candida parapsilosis [3], with Candida tropicalis [6], in the experiment on Pichia kudriavzevii [12] and in the experiment on Candida parapsilosis [16] was inactive. For the same compound, the Activity in the experiment with Pichia kudriavzevii [11] stood at 0.001%; in the experiment on Candida parapsilosis [14], 0.07%; in the experiment on Candida albicans [15], 0.01%.

The values are drawn from ChEMBL document CHEMBL1255324, “Absence of amphotericin B-tolerant persister cells in biofilms of some Candida species” (2008).
